Experimental findings from ChEMBL document CHEMBL1157684, “2-Thienyl-4-furyl-6-aryl pyridine derivatives: synthesis, topoisomerase I and II inhibitory activity, cytotoxicity, and structure-activity relationship study” (Bioorg Med Chem, 2010) are described below.

The inhibition is how much of the control response was suppressed. What is called pIC50 is the IC50 on a negative log10 scale, so that one unit is a factor of ten. Read a high pIC50 as a low IC50.

The target in assay [1] is T1, DNA topoisomerase 1 (Homo sapiens) (UniProt P11387).
T1 sequence (whole entry): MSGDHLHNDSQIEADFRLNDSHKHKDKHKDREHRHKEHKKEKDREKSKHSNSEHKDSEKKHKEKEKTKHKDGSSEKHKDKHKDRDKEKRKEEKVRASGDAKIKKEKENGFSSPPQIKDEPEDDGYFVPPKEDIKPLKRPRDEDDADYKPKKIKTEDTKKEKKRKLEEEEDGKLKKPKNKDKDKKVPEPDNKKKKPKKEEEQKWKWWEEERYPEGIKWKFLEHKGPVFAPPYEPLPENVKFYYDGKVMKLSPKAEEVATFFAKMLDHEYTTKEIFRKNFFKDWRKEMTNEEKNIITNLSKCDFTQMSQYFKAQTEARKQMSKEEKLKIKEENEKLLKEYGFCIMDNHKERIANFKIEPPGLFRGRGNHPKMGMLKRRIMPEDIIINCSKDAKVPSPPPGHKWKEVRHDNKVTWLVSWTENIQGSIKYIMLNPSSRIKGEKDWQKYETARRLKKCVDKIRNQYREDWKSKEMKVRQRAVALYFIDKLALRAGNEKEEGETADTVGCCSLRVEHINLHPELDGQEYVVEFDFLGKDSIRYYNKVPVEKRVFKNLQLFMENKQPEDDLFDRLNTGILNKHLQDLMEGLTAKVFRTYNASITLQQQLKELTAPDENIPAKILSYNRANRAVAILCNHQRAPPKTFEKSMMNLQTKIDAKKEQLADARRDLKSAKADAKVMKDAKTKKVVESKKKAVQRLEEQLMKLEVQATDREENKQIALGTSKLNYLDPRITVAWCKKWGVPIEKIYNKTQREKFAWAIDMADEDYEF
Nature of the assay: Inhibition of human recombinant DNA topoisomerase 1-mediated relaxation of supercoiled pBR322 DNA at 100 uM after 30 mins by agarose gel electrophoresis. Put shortly: (§1)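 Recombinant human topo I (0.4 units) with 100 ng supercoiled pBR322, 30 min at 37 °C in 10 mM Tris–HCl pH 7.9, 150 mM NaCl, 0.1% BSA, 1 mM spermidine, 5% glycerol. Compounds from 20 mM DMSO stock. Products run on 1% agarose in TAE, 15 V for 7 h, ethidium-stained, bands quantified under UV.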

For assay [2], the target named is T1, DNA topoisomerase 1 (Homo sapiens). Nature of the assay: Inhibition of human recombinant DNA topoisomerase 1-mediated relaxation of supercoiled pBR322 DNA at 20 uM after 30 mins by agarose gel electrophoresis. In short, it runs like this:
as §1

The subject of another assay is DU-145. Nature of the assay: Cytotoxicity against human DU145 cells after 4 days by ELISA reader assay. The assay is classed as functional, cell-based. The conditions noted are these: DU-145, 96 h. Put shortly:
(§2)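 Cells grown per supplier, seeded at 2–4 × 10⁴ per well, left overnight in medium with 10% FBS at 37 °C under 5% CO₂, then exposed to compounds. WST (cell counting kit-8) reagent added for a further 4 h, absorbance read at 450 nm. IC50 from four-parameter logistic fit; mean ± S.D. of three experiments, each in triplicate.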

The test system of another assay is HeLa. Nature of the assay: Cytotoxicity against human HeLa cells after 4 days by ELISA reader assay. The assay is classed as functional, cell-based. The conditions noted are these: 96 h. In short, it runs like this:
as §2

A further assay concerns K562. Nature of the assay: Cytotoxicity against human K562 cells after 4 days by ELISA reader assay. The assay is classed as functional, cell-based. Conditions: K562, 96 h. In short, it runs like this:
as §2

The target of assay [3] is DNA topoisomerase 2-alpha (Homo sapiens) (UniProt P11388). Nature of the assay: Inhibition of human DNA topoisomerase 2alpha-mediated relaxation of supercoiled pBR322 DNA at 100 uM after 30 mins by agarose gel electrophoresis. In short, it runs like this: (§3)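 Human topo IIα (1 unit) with 200 ng supercoiled pBR322, 30 min at 30 °C in 10 mM Tris–HCl pH 7.9, 50 mM NaCl, 50 mM KCl, 5 mM MgCl2, 1 mM EDTA, 1 mM ATP plus BSA. Products run on 1% agarose in TAE at 25 V for 4 h, ethidium-stained, supercoiled DNA quantified under UV.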

The test system of the next assay is MCF7. Nature of the assay: Cytotoxicity against human MCF7 cells after 4 days by ELISA reader assay. The assay is classed as functional, cell-based. The conditions noted are these: MCF7, 96 h. Put shortly:
as §2

Assay [4] has as its target DNA topoisomerase 2-alpha (Homo sapiens) (UniProt P11388). Put plainly: Inhibition of human DNA topoisomerase 2alpha-mediated relaxation of supercoiled pBR322 DNA at 20 uM after 30 mins by agarose gel electrophoresis. Put shortly:
as §3

The subject of a further assay is HCT-15. Put plainly: Cytotoxicity against human HCT15 cells after 4 days by ELISA reader assay. The assay is classed as functional, cell-based. Conditions: HCT-15, 96 h. Put shortly: as §2

pIC50: −log10 of the molar value. The source made the active and inactive calls. The calls are words filed in the database; no cut-off is given here. Bounds are passed on as bounds.

DNA topoisomerase 2-alpha (Homo sapiens), sequence (P11388 whole entry): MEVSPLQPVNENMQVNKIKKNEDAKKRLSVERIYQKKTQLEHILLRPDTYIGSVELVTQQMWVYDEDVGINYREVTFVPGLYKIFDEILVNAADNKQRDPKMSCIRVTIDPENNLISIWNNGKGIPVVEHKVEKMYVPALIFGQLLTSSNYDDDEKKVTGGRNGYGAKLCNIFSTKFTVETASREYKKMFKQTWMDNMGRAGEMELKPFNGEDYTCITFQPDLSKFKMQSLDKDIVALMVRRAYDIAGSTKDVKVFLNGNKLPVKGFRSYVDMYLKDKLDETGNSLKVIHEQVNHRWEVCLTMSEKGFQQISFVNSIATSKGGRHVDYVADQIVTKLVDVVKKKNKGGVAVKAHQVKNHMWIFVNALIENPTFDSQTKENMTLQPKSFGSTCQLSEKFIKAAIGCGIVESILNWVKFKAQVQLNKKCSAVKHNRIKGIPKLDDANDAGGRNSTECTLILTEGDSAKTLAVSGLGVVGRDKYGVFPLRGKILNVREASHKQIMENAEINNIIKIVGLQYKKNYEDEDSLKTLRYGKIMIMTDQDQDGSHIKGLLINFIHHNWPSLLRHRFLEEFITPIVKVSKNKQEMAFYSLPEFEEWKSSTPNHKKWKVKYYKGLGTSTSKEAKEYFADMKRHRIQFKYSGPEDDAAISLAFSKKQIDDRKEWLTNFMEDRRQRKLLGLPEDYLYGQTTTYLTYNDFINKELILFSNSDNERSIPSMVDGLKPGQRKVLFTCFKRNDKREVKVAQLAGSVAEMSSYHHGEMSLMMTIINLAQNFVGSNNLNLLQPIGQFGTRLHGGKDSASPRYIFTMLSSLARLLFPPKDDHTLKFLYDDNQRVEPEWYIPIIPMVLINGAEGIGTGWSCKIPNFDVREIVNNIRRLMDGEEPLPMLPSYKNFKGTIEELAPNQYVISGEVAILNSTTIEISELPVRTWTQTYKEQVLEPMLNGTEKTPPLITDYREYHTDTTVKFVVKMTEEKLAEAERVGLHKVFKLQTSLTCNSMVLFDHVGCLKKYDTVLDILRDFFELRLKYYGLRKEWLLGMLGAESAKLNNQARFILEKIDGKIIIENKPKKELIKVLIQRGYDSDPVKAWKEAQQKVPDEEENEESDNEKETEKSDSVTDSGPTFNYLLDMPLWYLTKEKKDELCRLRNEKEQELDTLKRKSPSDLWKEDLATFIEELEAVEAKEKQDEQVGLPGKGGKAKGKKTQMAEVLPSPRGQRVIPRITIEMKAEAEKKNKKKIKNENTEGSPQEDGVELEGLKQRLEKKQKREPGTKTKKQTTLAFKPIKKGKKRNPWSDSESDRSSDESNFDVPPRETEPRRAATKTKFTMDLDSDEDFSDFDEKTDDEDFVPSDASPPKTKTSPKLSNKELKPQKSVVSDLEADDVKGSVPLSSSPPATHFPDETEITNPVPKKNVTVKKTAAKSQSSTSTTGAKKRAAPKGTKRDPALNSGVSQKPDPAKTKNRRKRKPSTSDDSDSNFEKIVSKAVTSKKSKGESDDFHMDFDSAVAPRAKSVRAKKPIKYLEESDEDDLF

Consider `Cc1ccsc1-c1cc(-c2ccc(Cl)o2)cc(-c2ccco2)n1`, for which the inhibition in assay [1] amounted to 7.8%; in assay [3], 61.1%; in [4], 30.7%. In addition, the inhibition entry in assay [2] is “inactive”. Besides, the pIC50 in the assay on DU-145 was 4.56; in the assay on HeLa it was 4.65; in the assay on K562, 4.98; in the assay on MCF7 it was 5.25; in the assay on HCT-15, 4.58.

As for `Clc1ccc(-c2cc(-c3ccoc3)cc(-c3ccc(Cl)s3)n2)cc1`, the inhibition in [1] was 2.3%; in assay [3], 62.7%; in assay [4], 56.9%. In assay [2], the inhibition result is “inactive”. In addition, the pIC50 is 4.53 in the assay on DU-145; 4.78 in the assay with HeLa; 4.71 with K562; 5.59 in the assay with MCF7; 6.19 in the assay on HCT-15.

In the case of `Cc1ccccc1-c1cc(-c2ccoc2)cc(-c2ccc(Cl)s2)n1`, the inhibition in [1] was found to be 4.6%; in [3], 60.7%; in [4] it was 49.2%. Further, the inhibition entry in assay [2] was “inactive”. Also, the pIC50 in the assay with DU-145 was 4.73; in the assay with HeLa, 4.72; in the assay on K562 it was 4.91; in the assay with MCF7, 5.84; in the assay with HCT-15 it was 6.00.

As to `Cc1ccc(-c2cc(-c3ccoc3)cc(-c3ccc(Cl)s3)n2)cc1`, the inhibition in [1] came to 0%; in [3], 50.3%; in assay [4], 53.6%. Further, the inhibition result in assay [2] was “inactive”. Also, the pIC50 with DU-145 was 4.60; in the assay on HeLa it was 4.54; in the assay with K562, 4.75; with MCF7 it was 5.27; in the assay with HCT-15 it was 5.93.

In the case of `Clc1ccc(-c2cc(-c3ccc(Cl)o3)cc(-c3ccc(Cl)s3)n2)cc1`, the inhibition is 2.2% in assay [1], 59.8% in [3] and 42.7% in assay [4]. In addition, in assay [2], the inhibition entry was “inactive”. In addition, the pIC50 in the assay with DU-145 is 4.64; in the assay with HeLa, 4.60; with K562 it was 4.71; with MCF7, 4.90; in the assay on HCT-15 it was 4.60.

With `Cc1cccc(-c2cc(-c3ccoc3)cc(-c3ccc(Cl)s3)n2)c1`, the inhibition in assay [1] came to 2.6%; in assay [3], 50.2%; in [4], 37.6%. Also, the inhibition entry in [2] is “inactive”. For the same compound, the pIC50 in the assay with DU-145 is 4.69; in the assay with HeLa, 4.63; with K562, 4.86; in the assay on MCF7 it was 5.40; with HCT-15, 6.06.

Regarding `Clc1ccc(-c2cc(-c3ccoc3)cc(-c3cccnc3)n2)s1`, the results for the inhibition in assay [1], in assay [3] and in assay [4] were 2%, 60.8% and 40.9%, respectively. Further, the inhibition result in [2] was “inactive”. Also, the pIC50 with DU-145 is 4.73; with HeLa, 4.70; in the assay with K562 it was 4.73; in the assay on MCF7 it was 5.46; in the assay with HCT-15, 6.14.

With `Clc1ccc(-c2cc(-c3ccoc3)cc(-c3ccccn3)n2)s1`, the values for the inhibition in assay [1], in assay [3] and in assay [4] were 3.1%, 49.6% and 38.9%, respectively. The inhibition result in assay [2] was “inactive”. For the same compound, the pIC50 in the assay on DU-145 is 4.69; in the assay with HeLa it was 4.67; with K562, 4.70; with MCF7, 5.47; in the assay on HCT-15 it was 5.90.

As for `Cc1ccsc1-c1cc(-c2ccc(Cl)o2)cc(-c2cccnc2)n1`, the inhibition in assay [1] came to 21.4%; in assay [3], 57.2%; in assay [4] it was 25.5%. The inhibition entry in [2] was “inactive”. For the same compound, the pIC50 in the assay on DU-145 is 4.51; with HeLa, less than 4.30; in the assay on K562, 4.91; with MCF7, 5.24; in the assay with HCT-15, less than 4.30.

Take `Cc1ccsc1-c1cc(-c2ccco2)cc(-c2ccccc2Cl)n1`: the inhibition in assay [1] stood at 2%; in assay [3], 33.2%; in assay [4], 3.5%. In addition, the inhibition entry in assay [2] was “inactive”. In addition, the negative-log IC50 (pIC50) was 4.52 with DU-145; 4.62 in the assay on HeLa; 4.59 with K562; 4.85 in the assay on MCF7; 6.27 in the assay on HCT-15.

As to `Cc1ccsc1-c1cc(-c2ccc(Cl)o2)cc(-c2ccc(Cl)cc2)n1`, the inhibition in assay [1] was found to be 5.1%; in assay [3], 59.8%; in assay [4], 40.4%. Besides, in assay [2], the inhibition entry was “inactive”. Further, the pIC50 is 4.66 with DU-145; 4.53 in the assay on HeLa; 4.81 with K562; 4.82 in the assay with MCF7; 4.52 in the assay on HCT-15.

For `Cc1ccsc1-c1cc(-c2ccoc2)cc(-c2ccco2)n1`, the inhibition worked out at 5.4% in [1], 59.9% in assay [3] and 36.4% in assay [4]. In addition, the inhibition entry in [2] was “inactive”. For the same compound, the pIC50 with DU-145 was 4.52; in the assay with HeLa, 4.52; in the assay with K562, 4.63; with MCF7, 4.74; with HCT-15, 6.19.

`Cc1ccc(-c2cc(-c3ccc(Cl)o3)cc(-c3ccc(Cl)s3)n2)cc1`: the inhibition in assay [1] amounted to 14.2%; in assay [3] it was 58.6%; in [4] it was 41.1%. Further, the inhibition result in assay [2] was “inactive”. Besides, the pIC50 was less than 4.30 in the assay with DU-145; less than 4.30 with HeLa; 4.67 in the assay with K562; 5.52 in the assay with MCF7; less than 4.30 with HCT-15.

In the case of `Clc1ccc(-c2cc(-c3ccoc3)cc(-c3ccco3)n2)s1`, the inhibition stood at 9.6% in [1], 49.1% in [3] and 48.6% in assay [4]. Moreover, in [2], the inhibition entry is “inactive”. For the same compound, the pIC50 in the assay with DU-145 is 4.76; in the assay on HeLa, 4.64; in the assay on K562, 4.79; in the assay with MCF7, 5.32; in the assay with HCT-15 it was 5.89.

For `Clc1cccc(-c2cc(-c3ccoc3)cc(-c3ccc(Cl)s3)n2)c1`, the inhibition in assay [1] amounted to 2.1%; in assay [3], 54%; in [4] it was 50.6%. Moreover, the inhibition result in [2] was “inactive”. Also, the negative-log IC50 (pIC50) in the assay on DU-145 is 4.64; in the assay on HeLa it was 4.63; with K562, 4.66; with MCF7, 5.53; with HCT-15 it was 6.02.

Turning to `Clc1ccc(-c2cc(-c3ccco3)nc(-c3ccc(Cl)s3)c2)o1`, the inhibition was 23.1% in [1], 53.8% in [3] and 39.9% in [4]. In addition, the inhibition result in [2] is “inactive”. In addition, the pIC50 is 4.56 in the assay on DU-145; less than 4.30 with HeLa; 4.65 with K562; 4.77 in the assay on MCF7; less than 4.30 in the assay with HCT-15.
